# High-throughput results: PubChem BioAssay, several laboratories
# This is a sample that favours compounds with a hit; in the whole collection about 2.3% have one here.
# TRPC4 PAM: TRPC4 (mouse) allosteric potentiation; Q9QUQ5; HEK293 TRPC4beta/mu-opioid, DAMGO EC20, Fluo-4 Ca2+ flux; hits give high values; B-score at 10 µM; 310,000 compounds, 0.42% hits;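 active = B-score of calcium response area above 5 SD of library B-scores, with initial fluorescence ratio within 5 SD of library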
# Yeast superoxide: caloric restriction mimetics inhibiting age-related superoxide in yeast; S. cerevisiae aged cells, superoxide DHE fluorescence; hits give low values; superoxide response (% of plate mean), % at 10 µM; 330,000 compounds, 0.18% hits; AID 2690;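 active = superoxide response under a set limit, about three screen SD below normal, cut at about 65% in these data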;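 note: yeast aged for seven days with compound at 30 °C before DHE staining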
# TRPC6 inhibitor: mouse TRPC6 channel inhibition. Q61143. HEK293-TRPC6, membrane potential dye, ACh-evoked depolarization; hits give low values. B-score at 10 µM. 310,000 compounds, 1.1% hits. AID 2553;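 active = B-score under library mean minus 3 SD, initial fluorescence not abnormally high, positive integrated signal ratio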;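 note: B-score derived from integrated fluorescence ratio over the kinetic read; more negative B-score means stronger inhibition of depolarization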
# Target sequence (Q61143 whole entry, looked up): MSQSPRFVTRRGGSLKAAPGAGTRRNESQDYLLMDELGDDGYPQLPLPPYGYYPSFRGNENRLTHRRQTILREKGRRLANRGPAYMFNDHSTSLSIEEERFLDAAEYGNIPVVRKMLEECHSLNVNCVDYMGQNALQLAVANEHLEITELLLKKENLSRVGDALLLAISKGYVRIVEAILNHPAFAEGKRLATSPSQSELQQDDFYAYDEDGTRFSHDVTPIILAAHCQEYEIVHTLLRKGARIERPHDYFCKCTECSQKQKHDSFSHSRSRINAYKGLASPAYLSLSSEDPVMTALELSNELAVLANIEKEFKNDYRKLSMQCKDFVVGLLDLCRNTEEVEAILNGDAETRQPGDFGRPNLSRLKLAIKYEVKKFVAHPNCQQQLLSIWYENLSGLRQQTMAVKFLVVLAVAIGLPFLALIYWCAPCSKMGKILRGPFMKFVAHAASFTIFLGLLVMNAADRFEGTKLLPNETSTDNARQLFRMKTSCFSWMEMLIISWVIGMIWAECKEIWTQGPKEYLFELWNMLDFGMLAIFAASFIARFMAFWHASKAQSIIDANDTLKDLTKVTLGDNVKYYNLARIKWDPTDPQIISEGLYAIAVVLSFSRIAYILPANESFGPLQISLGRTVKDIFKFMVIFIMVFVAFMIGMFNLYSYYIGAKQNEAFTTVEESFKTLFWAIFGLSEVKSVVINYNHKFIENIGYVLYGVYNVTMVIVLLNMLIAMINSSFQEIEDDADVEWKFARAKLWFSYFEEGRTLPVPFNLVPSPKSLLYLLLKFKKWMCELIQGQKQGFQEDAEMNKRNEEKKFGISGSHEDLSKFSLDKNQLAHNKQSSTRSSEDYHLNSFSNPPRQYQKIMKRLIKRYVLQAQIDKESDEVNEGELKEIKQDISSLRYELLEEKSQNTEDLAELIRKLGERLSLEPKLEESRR
# TRPC4 act: activators of mouse TRPC4 channel | Q9QUQ5 | HEK293 TRPC4beta/mu-opioid, Fluo4 calcium fluorescence; hits give high values | 310,000 compounds, 0.49% hits | AID 2237 | B-score at 10 µM;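 active = B-score above 5 SD of library B-scores, and initial fluorescence ratio not above library mean plus 5 SD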;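 note: positive B-score marks a calcium rise read as TRPC4 activation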
#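 Test system: HEK293 cells stably co-expressing mouse TRPC4beta and mu-opioid receptor | Schedule: Fluo4 dye loading 45 min at room temperature, 110 s recording | Measured by: Kinetic Fluo4 calcium fluorescence, 5 s baseline at 1 Hz | Evaluation: B score of integrated ratio | Controls: Buffer (low) and maximal DAMGO (high)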
# TRPC4 block: TRPC4 (mouse) channel inhibition. Q9QUQ5. HEK293 TRPC4beta/mu-opioid, DAMGO-evoked Fluo4 calcium flux; hits give low values. B-score at 10 µM. 300,000 compounds, 0.39% hits. AID 2247;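 active = B-score over 3 SD under the library average, no early fluorescence shift, positive overall ratio signal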
#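 material = TRPC4beta/mu-opioid receptor HEK293 cell line | probe or stimulus = sequential submaximal and maximal DAMGO stimulation | compound dosing = one concentration per compound | measured by = Fluo4 Ca2+ flux fluorescence | evaluation = integrated fluorescence ratio relative to baseline, converted to per-well B score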
# TRPC6 activator: mouse TRPC6 channel activation; HEK293-TRPC6 membrane potential dye fluorescence; hits give high values; B-score at 10 µM; 310,000 compounds, 0.13% hits; AID 2550;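 active = B-score of the integrated fluorescence ratio above library mean plus 3 SD, and starting fluorescence ratio within library mean plus 5 SD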;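 note: higher score means more depolarization so channel activation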
# HEK293 TRPC6 ctr: checks TRPC6 modulator effects in parental HEK293 cells. shares compounds with TRPC6 inhibitor. membrane potential dye fluorescence. membrane potential signal change, % at 10 µM. 2,400 compounds, 51% hits. AID 488924;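 active = membrane potential signal moves up or down beyond 5 SD from buffer-only wells, on both duplicate plates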
# HEK293 MPD ctr 2: parental HEK293 nonspecific activity of TRPC6 modulators, second screen | shares compounds with TRPC6 inhibitor | membrane potential dye fluorescence; after compound, maximal acetylcholine stimulation | inhibition, % at 10 µM | 2,400 compounds, 14% hits | AID 488926;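 active = membrane potential signal drops by more than 5 SD from the mean control signal, in both duplicate plates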
# TRPC4/MOR mod: tests whether TRPC6 modulators also affect mouse TRPC4; shares compounds with TRPC6 inhibitor; HEK293 TRPC4/mu-opioid, membrane potential fluorescence; percent change from control (negative = decrease, positive = increase), % at 10 µM; 2,400 compounds, 69% hits; AID 488927;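 active = membrane potential signal moved up or down beyond 5 SD of buffer control wells, in both duplicate plates, actives on both sides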
# TRPC4 ctr inh 2: mouse TRPC4 off-target activity of TRPC6 modulators, second screen | inhibition, % at 10 µM | AID 488928 | HEK293 TRPC4/mu-opioid, membrane potential dye fluorescence; stimulated with maximal-effect DAMGO | 2,400 compounds, 55% hits | shares compounds with TRPC6 inhibitor;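 active = drop in membrane potential signal beyond 5 SD of the control wells in both duplicate plates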;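 note: TRPC4 counter screen for TRPC6 hits run under conditions tuned for TRPC6 not TRPC4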
# TRPC6 block conf: confirmation of mouse TRPC6 inhibitors. shares compounds with TRPC6 inhibitor. HEK293-TRPC6, membrane potential dye, ACh-evoked depolarization. AID 488960. 3,300 compounds, 43% hits. inhibition, % at 10 µM;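 active = fluorescence ratio falls more than 5 SD below the full-stimulation control mean, in both duplicate runs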;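 note: integrated fluorescence ratio of peak minus minimum over baseline after agonist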
# TRPC6 act confirm: confirmation of mouse TRPC6 activators; HEK293-TRPC6 membrane potential dye fluorescence, FDSS; activation, % at 10 µM; 2,800 compounds, 11% hits; AID 488961; shares compounds with TRPC6 inhibitor;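 active = ratio signal rise beyond 5 SD above unstimulated control wells' mean, seen in both duplicate runs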
# Numbers stand for hits; - = inactive; . = no result shown; + = active, no number.
SMILES,TRPC4 PAM,Yeast superoxide,TRPC6 inhibitor,TRPC4 act,TRPC4 block,TRPC6 activator,HEK293 TRPC6 ctr,HEK293 MPD ctr 2,TRPC4/MOR mod,TRPC4 ctr inh 2,TRPC6 block conf,TRPC6 act confirm
Cc1ccc(C(=O)N/C(=C/c2ccc(-c3ccc(Br)cc3)o2)C(=O)NC2CCS(=O)(=O)C2)cc1 (stereo not given),-,-,-,-,-,-,.,.,.,.,.,.
CCC(C)(C)NC(=O)C(c1ccccc1)N(Cc1cccs1)C(=O)Cn1nnc2ccccc21 (stereo not given),-,-,-,-,-,15,119%,-,34%,-,-,44%
COc1cc2c(cc1OC)-c1cc(NCc3ccccn3)nc(=O)n1CC2,-,-,-5.4,-,-,-,-196%,-,-34%,-,-,-
Brc1ccc(-c2nc3ncccn3c2NC2CCCCC2)o1,-,-,-5,-,-,-,116%,-,22%,36%,-,-
CCN1CCN(c2cc(C)c3cc(NC(=O)c4cnccn4)ccc3n2)CC1,-,-,-5.87,-,-,-,-,69.0%,11.0%,29.0%,-,-
COc1cccc(C(=O)NCCCNC(=O)c2cccc(OC)c2)c1,-,-,-,-,-,-,.,.,.,.,.,.
CCCC(=O)Nc1ccc(OCC(=O)OC)cc1,-,-,-,-,-,-,.,.,.,.,.,.
CC[N+](CC)(CC)CC(=O)Nc1ccc(SC(F)F)cc1,-,-,-,-,-,-,.,.,.,.,.,.
COc1ccccc1N1CCN(C(c2cccs2)C(C)NC(=O)c2cccnc2)CC1 (stereo not given),-,-,-,-,-,-,.,.,.,.,.,.
CN1CCN(c2ccc(NC(=O)c3cc4ccccc4o3)cc2)CC1,-,-,-5.2,-,-,-,-,-,-,48%,41%,-
Cc1cc(=O)[nH]c(SCC2COC3(CCCCC3)O2)n1 (stereo not given),-,-,-,-,-,-,.,.,.,.,.,.
O=C(Nc1ccncc1)Nc1ccncc1,-,-,-7.5,-,-,-,-310%,70%,-50%,38%,-,-
COCCn1nnnc1C(c1ccc(Cl)cc1)N1CCSCC1 (stereo not given),-,-,-,-,-,-,.,.,.,.,.,.
O=C1CN(C(=O)COC(=O)Cc2ccsc2)c2ccccc2N1,-,-,-,-,-,-,.,.,.,.,.,.
O=C(N/N=C/c1ccc([N+](=O)[O-])s1)c1ccccc1,-,-,-6,-,-,-,-,-,-,-,-,-
Cc1ccccc1-n1nnnc1SC1CCOC1=O (stereo not given),-,-,-,-,-,-,.,.,.,.,.,.
Oc1[nH]c2ccccc2c1N=NC(=S)NCC1CCCO1 (stereo not given),-,-,-,-,-,-,.,.,.,.,.,.
Cc1cccc(CN2C(=O)c3ccccc3S(=O)(=O)c3ccc(C(=O)NCCCN4CCCC4)cc32)c1,-,-,-5.1,-,-,-,-,-,-,57%,41%,-
COC(=O)[C@@]1(Cc2ccccc2)[C@H]2C(=O)N(Cc3ccccc3)C(=O)[C@H]2[C@H]2CN=C(SCc3ccc(Cl)cc3)N21,.,-,.,.,.,.,.,.,.,.,.,.
Clc1ccccc1N1CCN(Cc2c[nH]c3ccccc23)CC1,-,-,-,-,-,-,.,.,.,.,.,.
CCOC(=O)c1c(S(=O)(=O)N(C)Cc2ccco2)c(C)n(C)c1C,-,-,-,-,-,-,.,.,.,.,.,.
COc1ccc(OC)c2sc(N(CCCN(C)C)C(=O)CCS(=O)(=O)c3ccccc3)nc12,-,-,-,-,-,-,.,.,.,.,.,.
O=C(NNC(=S)NC(=O)c1ccc(F)cc1)c1ccncc1,.,-,.,.,.,.,.,.,.,.,.,.
CCCCN1CCc2c1nc1ccc(Br)cc1c2N,-,-,-6.3,-,-,-,-132%,98%,-37%,93%,88%,-
CCOC(=O)c1cnc2c(C)c(C)ccc2c1NCCN1CCOCC1,-,.,-5.8,-,-,-,86%,77%,28%,33%,-,-
SMILES,TRPC4 PAM,Yeast superoxide,TRPC6 inhibitor,TRPC4 act,TRPC4 block,TRPC6 activator,HEK293 TRPC6 ctr,HEK293 MPD ctr 2,TRPC4/MOR mod,TRPC4 ctr inh 2,TRPC6 block conf,TRPC6 act confirm
Cc1cc(/C=C2\SC(=S)NC2=O)c(C)[nH]1,-,-,-6.4,-,-,27,782%,+,107%,42%,-,164%
CCOc1ccc(NC(=O)C(NC(=O)C2CCC(C)CC2)C(C)C)cc1 (stereo not given),-,-,-5.74,-,-,-,-,-,-,-,-,-
O=[N+]([O-])c1ccc(/C=N/Nc2nc(N3CCCCC3)nc(N3CCCCC3)n2)cc1,-,-,-5.95,-,-,-,-,-,-,-,-,-
CCn1cnc2cc(NCc3ccc(Cl)cc3)ccc21,-,-,-5.59,-,-,-,-,-,-,39.5%,48.5%,-
Cc1ccnc(NC(=O)CNC(=O)c2ccc3c(c2)OCO3)c1,-,-,-,-,-,-,.,.,.,.,.,.
CCS(=O)(=O)N1CCC(C(=O)NC2CCCCC2)CC1,-,-,-,-,-,-,.,.,.,.,.,.
